How the values were obtained:
[1] = system: RXF 393; experiment: In vitro inhibition of tumor cell growth of RXF-393, renal cancer cell line; format: functional; conditions: Homo sapiens
[2] = biological target: Tubulin (Bos taurus) (UniProt Q6B856+Q862L2+Q862F3); experiment: Inhibition of colchicine binding to tubulin isolated from bovine brain tissue; format: functional; parameters: concentration or dose not given beside the values; conditions: concentration not given here
How it was run: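 1.0 μM tubulin incubated with 5.0 μM [3H]colchicine and 5.0 μM test agent; bound colchicine measured by DEAE-cellulose filter technique.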

[3] = system: SF-295; experiment: In vitro inhibition of tumor cell growth of SF-295, CNS tumor cell line; format: functional; conditions: Homo sapiens
[4] = biological target: Tubulin beta chain (Bos taurus, UniProt Q6B856); experiment: Inhibition of tubulin polymerization; format: functional
Tubulin beta chain, sequence (Q6B856 whole entry): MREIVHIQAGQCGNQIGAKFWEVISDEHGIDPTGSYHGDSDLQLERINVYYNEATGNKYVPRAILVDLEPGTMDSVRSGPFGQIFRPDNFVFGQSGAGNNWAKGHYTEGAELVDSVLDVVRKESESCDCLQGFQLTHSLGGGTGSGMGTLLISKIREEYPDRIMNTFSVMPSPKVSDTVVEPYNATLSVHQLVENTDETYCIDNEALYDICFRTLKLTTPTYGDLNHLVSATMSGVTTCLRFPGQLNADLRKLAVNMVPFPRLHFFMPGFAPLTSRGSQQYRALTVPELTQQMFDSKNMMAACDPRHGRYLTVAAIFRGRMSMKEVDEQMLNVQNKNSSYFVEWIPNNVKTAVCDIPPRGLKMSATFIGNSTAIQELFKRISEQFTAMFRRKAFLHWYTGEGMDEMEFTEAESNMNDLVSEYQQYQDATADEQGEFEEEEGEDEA

[5] = system: HCT-116; experiment: In vitro inhibition of tumor cell growth of HCT116, colon cancer cell line; format: functional; conditions: Homo sapiens
[6] = system: SK-MEL-5; experiment: In vitro inhibition of tumor cell growth of SK-Mel-5, melanoma cell line; format: functional; conditions: Homo sapiens
[7] = system: NCI-H226; experiment: In vitro inhibition of tumor cell growth of NCI-H226, a non small-cell lung cancer cell line; format: functional; conditions: Homo sapiens
[8] = system: SF-268; experiment: In vitro inhibition of tumor cell growth of SF-268, CNS tumor cell line; format: functional; conditions: Homo sapiens
[9] = system: DMS-114; experiment: In vitro inhibition of tumor cell growth of DMS114, a small-cell lung cancer cell line; conditions: Homo sapiens
[10] = system: OVCAR-3; experiment: In vitro inhibition of tumor cell growth of OVCAR-3, ovarian cancer cell line; format: functional; conditions: Homo sapiens
[11] = system: SF-268; experiment: In vitro inhibition of tumor cell growth ofSF-268, CNS tumor cell line; format: functional; conditions: Homo sapiens
[12] = system: KM-20L2; experiment: In vitro inhibition of tumor cell growth of KM20L2, colon cancer cell line; format: functional; conditions: Homo sapiens
[13] = system: KM-20L2; experiment: Inhibition of in vitro tumor cell growth in KM20L2, colon cancer cell line; format: functional; conditions: Homo sapiens

Compound	GI50 [1]	inhibition [2]	GI50 [3]	IC50 [4]	GI50 [5]	GI50 [6]	GI50 [7]	GI50 [8]	GI50 [9]	GI50 [10]	GI50 [11]	GI50 [12]	GI50 [13]
COc1cccc(-c2cc(O)c3cc(OC)ccc3n2)c1	191 nM	13%	151 nM	740 nM	155 nM	117 nM	347 nM	229 nM	–	–	–	–	–
COc1cccc(-c2cc(O)c3cc4c(cc3n2)OCO4)c1	45.7 nM	–	91.2 nM	570 nM	174 nM	37.1 nM	200 nM	–	240 nM	45.7 nM	132 nM	182 nM	–
COc1cc(OC)cc(-c2cc(O)c3cc4c(cc3n2)OCO4)c1	219 nM	31%	257 nM	620 nM	316 nM	309 nM	219 nM	708 nM	302 nM	195 nM	–	708 nM	–
Oc1cc(-c2ccccc2Cl)nc2cc3c(cc12)OCO3	–	24%	–	890 nM	87.1 nM	36.3 nM	263 nM	692 nM	–	77.6 nM	–	–	–
Cc1ccc(-c2cc(O)c3cc4c(cc3n2)OCO4)cc1	–	12%	1910 nM	–	676 nM	1740 nM	1580 nM	2190 nM	–	427 nM	–	1410 nM	–
COc1ccc2nc(-c3cccc(N(C)C)c3)cc(O)c2c1	120 nM	18%	204 nM	840 nM	195 nM	195 nM	372 nM	603 nM	–	170 nM	–	–	–
O=c1cc(-c2ccccc2F)[nH]c2cc3c(cc12)OCO3	–	37%	55 nM	850 nM	60.3 nM	20.9 nM	447 nM	2290 nM	513 nM	81.3 nM	–	–	–
COc1ccc2nc(-c3ccccc3)cc(O)c2c1	–	11%	–	610 nM	–	–	–	–	–	–	–	–	–
COc1ccccc1-c1cc(O)c2cc3c(cc2n1)OCO3	15100 nM	–	20900 nM	14000 nM	28200 nM	89100 nM	22900 nM	–	25100 nM	39800 nM	64600 nM	–	18600 nM
COc1ccc(-c2cc(O)c3cc(Cl)ccc3n2)cc1	> 100000 nM	–	> 100000 nM	> 40000 nM	> 100000 nM	> 100000 nM	> 100000 nM	> 100000 nM	> 100000 nM	> 100000 nM	–	> 100000 nM	–

Source: ChEMBL document CHEMBL1127817, “Antitumor agents. 150. 2',3',4',5',5,6,7-substituted 2-phenyl-4-quinolones and related compounds: their synthesis, cytotoxicity, and inhibition of tubulin polymerization” (J Med Chem, 1994)
